Test results: ChEMBL document CHEMBL1152741, “Discovery, design, and synthesis of anti-metastatic lead phenylmethylene hydantoins inspired by marine natural products” (Bioorg Med Chem, 2009)
The source made the active and inactive calls. The rule behind the calls is not given here.

Experiments:
[1] = Antimetastatic activity against human PC3M cells expressing CTR assessed as reduction in migration area at 200 uM after 48 hrs by spheroid disaggregation assay; format: functional, PC-3M
How it was run: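 PC-3M-CT+ cells (which secrete calcitonin and carry CTR) are formed into spheroids from 5 × 10^4/mL cells in serum-free RPMI 1640. Plates are rocked 2 days at 37°C, giving spheroids of 150–300 μm. Single spheroids are placed on ECM-coated wells in serum-free medium, with t = 0 set at 1 h. They are photographed, kept 48 h at 37°C, then fixed and Diff-Quik stained. Radial migration distance is measured by micrometer after subtracting the initial diameter. Compounds are tested at 200 μM.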

PC-3M [2] = test: Antiinvasive activity in human PC3M cells expressing CTR assessed as change in core spheroid at => 100 uM after 48 hrs by spheroid disaggregation assay; format: functional, cell-based
PC-3M [3] = test: Cytotoxicity against human PC3M cells assessed as cell viability up to 50 uM by MTT assay; format: functional, cell-based
[4] = Antiinvasive activity in human PC3M cells expressing CTR assessed as inhibition of calcitonin-induced cell migration after 24 hrs by spheroid disaggregation assay; format: functional, cell-based; details: PC-3M

SMILES	Activity [1] [um]	Activity (PC-3M [2])	Activity (PC-3M [3])	EC50 [4] [µM]
Cc1ccc(/C=C2\NC(=O)NC2=O)c(F)c1F	175	inactive		
O=C1NC(=O)/C(=C/c2ccc(O)cc2)N1 [4-HYDROXYPHENYLMETHYLENE HYDANTOIN]		inactive	inactive	150
O=C1NC(=O)/C(=C/c2ccccc2-c2ccccc2)N1	56	inactive		
O=C1NC(=O)/C(=C/c2cccc(-c3ccccc3)c2)N1	76	inactive		
N#Cc1cccc(/C=C2\NC(=O)NC2=O)c1	195	inactive		
CCSc1ccc(/C=C2\NC(=O)NC2=O)cc1	15.5	inactive		30
O=C1NC(=O)/C(=C/c2ccccc2-c2cccs2)N1	50	inactive		
O=C1NC(=O)/C(=C/c2ccc(-c3cccs3)cc2)N1	39	inactive		
